Data set [1] relates to σ^E cell envelope stress response (PrpoE-mNG reporter) in E. coli TOP10F′ cells expressing Hbp. Put plainly: σ^E stress reporter assay. The class given is cell-based. To be noted: Escherichia coli, 3 h, read-out: stress reporter EC50 PrpoE-mNG.
The test system of data set [2] is heat-shock response (PgroES-mNG reporter) in E. coli TOP10F′ cells. The data set is described as follows: Heat-shock stress reporter assay. The class given is cell-based. The following applies: Escherichia coli, 3 h, read-out: stress reporter EC50 PgroES-mNG. Summed up:
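TOP10F′ carrying pEH3-empty and pUA66-PgroES-mNG, at OD600 0.05 in M9, added to 384-well plates with a 1:3 test-compound dilution series. Positive-control wells hold cells with pEH3-ssTorA-Hbp induced by 40 μM IPTG; DMSO controls included. After 3 h nonshaken incubation, OD600 and mNG fluorescence (ex 488/em 535 nm) read. EC50 from OD600-corrected fluorescence.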

Data set [3] relates to Rcs stress response (PrprA-mNG reporter) in E. coli TOP10F′ cells. Put plainly: Rcs stress reporter assay. The class given is cell-based. The following applies: Escherichia coli, 3 h, read-out: stress reporter EC50 PrprA-mNG. The procedure, abridged: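 TOP10F′ with pUA66-PrprA-mNG, at OD600 0.05 in M9, dispensed onto a 1:3 test-compound dilution series in 384-well plates. Positive control is an Hbp-secretion inhibitor at 200 μM; DMSO is the negative control. After 3 h nonshaken incubation, OD600 and mNG fluorescence (ex 488/em 535 nm) measured. EC50 derived from OD600-corrected fluorescence.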
For orientation: A reporter such as luciferase makes a cellular process visible.

The subject of another data set is E. coli TOP10F′ cells. Put plainly: MIC in E. coli TOP10F′. To be noted: Escherichia coli, 10 h, read-out: toxicity E. coli MIC. In kind it is cell-based. Summed up: (§1)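 Broth dilution in LB or MHB-II. Bacteria grown to mid-log at 37 °C in flasks, diluted to OD600 0.001 and added 1:1 to medium with 2-fold increasing test compound (0.5% DMSO final). Incubated at 37 °C in a plate reader with continuous linear shaking; OD600 every 15 min for 10 h. MIC is the lowest concentration with no growth detectable by OD600 at 10 h.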

The next data set relates to HEK293 cells. Put plainly: HEK293 cell toxicity. The following applies: 48 h, dose-response up to 60 μM; dash = no toxicity. In kind it is cell-based. The procedure, abridged: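 HEK293 cells kept in DMEM with 10% FBS at 37 °C, 5% CO2. Test compound dispensed as a 1:3 dilution series from DMSO stocks; DMSO as negative and tamoxifen as positive control. About 2000 cells per well incubated 48 h at 37 °C, 5% CO2, 90% humidity. Viability read with CellTiter-Glo reagent after 2 min shaking.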

The subject of another data set is Escherichia coli (K12). Put plainly: MIC against bacterial strains. In kind it is cell-based. To be noted: 10 h. The procedure, abridged:
as §1

The target in another data set is OmpT protease (Escherichia coli, UniProt P09169). Put plainly: OmpT protease activity, compound added after OmpT folding was completed. In kind it is biochemical. To be noted: 100 μM, added 2 h after start of folding reaction. The procedure, abridged:
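BAM proteoliposomes (2 μM) mixed with SurA (140 μM) and denatured OmpT (20 μM) subreactions in Tris/HCl, pH 6.5, and held 2 h at 30 °C to prefold OmpT. Then combined with a subreaction of test compound (200 μM) or DMSO plus fluorogenic peptide; concentrations are per subreaction. Cleavage read at ex 330/em 430 nm for 80 min at 30 °C. Slope-based activity relative to DMSO.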

The test system of another data set is Acinetobacter baumannii. Put plainly: MIC against bacterial strains. In kind it is cell-based. To be noted: 10 h. Summed up:
as §1

The test system of data set [4] is E. coli MC4100 expressing FhuA ΔC/Δ4L. The data set is described as follows: Growth inhibition of E. coli expressing open channel FhuA ΔC/Δ4L. The class given is cell-based, Escherichia coli. To be noted: E. coli MC4100, LB, 10 h.
For a further data set, the system named is Klebsiella pneumoniae. Put plainly: MIC against bacterial strains. In kind it is cell-based. To be noted: 10 h. Summed up: as §1
The test system of data set [5] is Staphylococcus aureus MRSA. The data set is described as follows: MIC against bacterial strains. To be noted: 10 h. The class given is cell-based. Summed up:
as §1

In the next data set the test system is E. coli MC4100 cells. Put plainly: Potentiation of antibiotics. The class given is cell-based, Escherichia coli. To be noted: E. coli MC4100, LB, 10 h.
The next data set deals with Bacillus subtilis 168. The data set is described as follows: MIC against bacterial strains. In kind it is cell-based. Summed up:
as §1

In the next data set the test system is Enterococcus faecium VRE. The data set is described as follows: MIC against bacterial strains. In kind it is cell-based. The following applies: 10 h. The procedure, abridged:
as §1

In data set [6] the test system is secretion of autotransporter Hbp in E. coli MC1601 degP::S210A. The data set is described as follows: Hbp secretion analysis. In kind it is cell-based, Escherichia coli. The following applies: Western blotting. Summed up:
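MC1061 degP::S210A cells grown in M9 to mid-log, diluted to OD600 0.1, mixed 1:1 with M9 containing test compound or DMSO (0.5% final). Hbp induced from pEH3 with 40 μM IPTG at 37 °C with shaking. Cells spun 5000g for 5 min; supernatant TCA-precipitated overnight at 4 °C. Lysates and medium run on 11% SDS-PAGE, immunoblotted (Hbp passenger, Hbp β-barrel, DegP), loading OD600-corrected.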
(In general: In western blotting, separated proteins are transferred to a membrane and probed.)

The test system of a further data set is Enterobacter cloacae. The data set is described as follows: MIC against bacterial strains. The class given is cell-based. To be noted: 10 h. Summed up:
as §1

Data set [7] has as its system BAM complex (BamABCDE) reconstituted in proteoliposomes. Put plainly: OmpT folding in vitro assay with BAM proteoliposomes. In kind it is biochemical, Escherichia coli. To be noted: 100 μM compound, OmpT:SurA 1:42 versus 1:7. Summed up: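 BAM proteoliposomes (His-tag-purified BamABCDE in DDM, reconstituted into E. coli polar lipids) with test compound and fluorogenic peptide in Tris/HCl, pH 6.5, preincubated 5 min at 30 °C. Mixed with a second subreaction of SurA plus guanidine-denatured OmpT at 1:7 or 1:42 OmpT:SurA. Fluorescence (ex 330/em 430 nm) read every 20 s for 80 min at 30 °C. Linear-phase slopes from three replicates, as % of DMSO.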

Another data set deals with Pseudomonas aeruginosa. Put plainly: MIC against bacterial strains. In kind it is cell-based. The following applies: 10 h. Summed up:
as §1

For data set [8], the system named is OMP levels in E. coli TOP10F′ cells. Put plainly: Cell envelope protein analysis. The class given is cell-based, Escherichia coli. The procedure, abridged: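 TOP10F′ cells grown 3 h in LB in flasks with one concentration of test compound. Cells pelleted, sonicated on ice in 10 mM Tris-HCl, 3 mM EDTA, pH 8.0 with protease inhibitors. Envelopes pelleted at 200 000g for 1 h at 4 °C and solubilised overnight at 4 °C in TBS with 1% DDM. SDS-PAGE and immunoblots, loading corrected by OD600; 3 independent experiments.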

A further data set has as its system E. coli MC4100 bamA101. Put plainly: Growth inhibition of bamA101 knockdown strain versus wild-type. The class given is cell-based, Escherichia coli. To be noted: E. coli MC4100 bamA101, MHB-II, 10 h. Summed up:
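Wild-type MC4100 and bamA101 knockdown cells grown to mid-log at 37 °C, diluted to OD600 0.001 and mixed 1:1 with MHB-II containing 2-fold increasing test compound (0.5% DMSO final) in 96-well plates. Incubated at 37 °C with continuous linear shaking; OD600 read every 15 min. The 10 h OD600 is expressed as % growth versus DMSO-treated cells (100%).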

In data set [9] the test system is Escherichia coli (uropathogenic). The data set is described as follows: MIC against bacterial strains. The class given is cell-based. To be noted: 10 h. Summed up: as §1
[10] abbreviates: 0.25× MIC, cell envelopes, Western blotting.

Molecules are shown by their SMILES. Converted amounts (≈) assume the structure as drawn. A value given as a limit tells only on which side of the number the result lay.

The results in this text go back to PMC8369490 (ACS Infectious Diseases, 2021).

BAM complex (BamABCDE) reconstituted in proteoliposomes, sequence (P77774 20-392): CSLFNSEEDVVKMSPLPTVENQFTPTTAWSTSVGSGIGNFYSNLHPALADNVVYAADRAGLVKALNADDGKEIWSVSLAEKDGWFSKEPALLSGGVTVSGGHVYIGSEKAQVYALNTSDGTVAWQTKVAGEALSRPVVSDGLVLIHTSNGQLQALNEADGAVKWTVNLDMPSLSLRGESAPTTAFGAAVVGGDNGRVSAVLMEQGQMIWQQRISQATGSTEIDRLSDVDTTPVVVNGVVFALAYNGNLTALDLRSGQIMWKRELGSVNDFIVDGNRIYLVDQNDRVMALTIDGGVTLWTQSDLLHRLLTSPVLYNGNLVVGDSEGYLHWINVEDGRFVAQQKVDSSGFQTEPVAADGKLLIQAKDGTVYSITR
BAM complex (BamABCDE) reconstituted in proteoliposomes, sequence (P0A903 25-344, further chain): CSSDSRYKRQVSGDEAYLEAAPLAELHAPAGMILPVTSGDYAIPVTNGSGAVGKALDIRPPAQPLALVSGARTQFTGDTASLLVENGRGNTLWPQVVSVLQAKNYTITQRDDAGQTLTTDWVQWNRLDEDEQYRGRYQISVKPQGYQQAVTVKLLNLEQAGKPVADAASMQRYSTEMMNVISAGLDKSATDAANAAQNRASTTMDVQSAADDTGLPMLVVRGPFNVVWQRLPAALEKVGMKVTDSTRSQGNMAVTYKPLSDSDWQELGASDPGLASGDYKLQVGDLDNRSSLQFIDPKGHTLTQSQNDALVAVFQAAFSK
BAM complex (BamABCDE) reconstituted in proteoliposomes, sequence (P0A937 20-113, further chain): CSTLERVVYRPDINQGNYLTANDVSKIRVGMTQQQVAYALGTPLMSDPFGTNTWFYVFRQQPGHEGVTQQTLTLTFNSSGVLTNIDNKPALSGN
BAM complex (BamABCDE) reconstituted in proteoliposomes, sequence (P0AC02 20-245, further chain): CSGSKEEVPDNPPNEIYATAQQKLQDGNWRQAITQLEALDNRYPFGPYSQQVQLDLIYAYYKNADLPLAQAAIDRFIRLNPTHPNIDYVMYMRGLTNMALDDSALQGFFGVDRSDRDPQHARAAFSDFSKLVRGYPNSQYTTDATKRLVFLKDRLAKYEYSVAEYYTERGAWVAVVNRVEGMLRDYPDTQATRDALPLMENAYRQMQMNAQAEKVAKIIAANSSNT
OmpT protease, sequence (P09169 21-317): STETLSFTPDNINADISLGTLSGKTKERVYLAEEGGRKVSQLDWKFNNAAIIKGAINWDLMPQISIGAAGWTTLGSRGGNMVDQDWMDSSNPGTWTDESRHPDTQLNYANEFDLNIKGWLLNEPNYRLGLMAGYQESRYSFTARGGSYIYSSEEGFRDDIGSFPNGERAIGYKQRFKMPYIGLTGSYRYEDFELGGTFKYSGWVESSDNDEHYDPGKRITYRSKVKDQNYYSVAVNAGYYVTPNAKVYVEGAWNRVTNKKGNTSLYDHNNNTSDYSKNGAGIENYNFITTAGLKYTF

What is called EC50 is the concentration that produces a half-maximal response. Broadly, the MIC is the lowest concentration that inhibits growth of the organism. Regarding `CCOC(=O)C1=C(O)CCC(NC(=O)OC(C)(C)C)C1` (stereo not shown) [compound 1], the values for the EC50 in data set [1], in data set [2] and in data set [3] were 1 µM, greater than 60 µM and 38 µM, respectively. Moreover, in the data set on E. coli TOP10F′ cells, the MIC was greater than 200 µM.
In the case of `CC(=O)Nc1cc(-c2nc(O)c3c(n2)CCC(NC(=O)OC(C)(C)C)C3)ccn1` (stereo not shown) [compound 3], the values for the EC50 in [1], in data set [2] and in data set [3] were 7 µM, greater than 60 µM and 16 µM, respectively. The “toxicity HEK293 LD50” value in the data set on HEK293 cells was found to be 20 µM. In addition, the minimum inhibitory concentration (MIC) with E. coli TOP10F′ cells was 25 µM (≈ 9.99 µg/mL).
As to `Nc1cc(-c2nc3c(c(NCc4ccccc4)n2)CC(N)CC3)ccn1` (stereo not shown) [compound 14, 2-(2-aminopyridin-4-yl)-N4-benzyl-5,6,7,8-tetrahydroquinazoline-4,6-diamine], the MIC with Escherichia coli (K12) is 100 µM (≈ 34.6 µg/mL); against Acinetobacter baumannii, 100 µM (≈ 34.6 µg/mL); with Klebsiella pneumoniae, greater than 200 µM; in [5] it was greater than 200 µM; against Bacillus subtilis 168 (Bacillus subtilis 168, 10 h, highest concentration tested 200 μM), greater than 200 µM; against Bacillus subtilis 168 (Bacillus subtilis, 168, 10 h), greater than 200 µM. The MIC was greater than 200 µM against Enterococcus faecium VRE; greater than 200 µM in the data set on Enterobacter cloacae; 200 µM (≈ 69.3 µg/mL) against Pseudomonas aeruginosa; 100 µM (≈ 34.6 µg/mL) in the data set with E. coli TOP10F′ cells; greater than 200 µM in data set [9]. Besides, the “effect on OmpT protease activity when added after OmpT was folded” value on OmpT protease is recorded as “inhibiting effect”. For the same molecule, the “effect of FhuA ΔC/Δ4L expression on MIC of the compound” value in [4] was “did not affect”. For the same molecule, the concentration for a half-maximal effect (EC50) is greater than 60 µM in [1], greater than 60 µM in data set [2] and 12 µM in data set [3]. Besides, in the data set with E. coli MC4100 cells (compound at 0.25× MIC (2: 12 μM, 14: 25 μM)), the “fold decrease of MIC of vancomycin in presence of compound” value is 4 fold. For the same molecule, the “MICs of ampicillin and chloramphenicol in presence of compound” value in the data set with E. coli MC4100 cells (compound at 0.25× MIC) is on record as “largely unaffected”. Besides, in data set [6] (0.25× MIC, whole cell lysates), the “Hbp processing in cells (pro-Hbp)” value is “accumulation of pro-Hbp”. Also, the “amount of secreted Hbp passenger in the spent medium” value in data set [6] (2 and 14 at 0.25× MIC, spent medium) is recorded as “decreased”. Also, the “toxicity HEK293 LD50” value in the data set with HEK293 cells amounted to 60 µM. The “influence of 6-fold excess of SurA on the inhibiting effect of the compound” value in [7] is listed as “did not influence”. Besides, the “levels of the major β-barrel OMPs OmpF, OmpC, and OmpA compared to DMSO” value in data set [8] (0.25× MIC (2: 12 μM, 14: 25 μM), cell envelopes, Western blotting) is given as “dropped considerably”. For the same molecule, the “level of BamA” value in [8] (setting [10]) is “severely reduced”. Besides, the “levels of lipoproteins BamB and LpoB” value in [8] (setting [10]) is on record as “largely unaffected”. Moreover, in data set [8] (PhoE expressed from pEH3, 0.25× MIC and 0.5× MIC, 3 h, seminative PAGE), the “total levels of PhoE” value was “reduced total levels of PhoE in a dose-dependent manner”. Also, the “antimicrobial effect (MIC) in bamA101 mutant versus wild-type” value in the data set on E. coli MC4100 bamA101 is reported as “enhanced antimicrobial effect”.
`CN[C@H](CC(C)C)C(=O)N[C@H]1C(=O)N[C@@H](CC(N)=O)C(=O)N[C@H]2C(=O)N[C@H]3C(=O)N[C@H](C(=O)N[C@H](C(=O)O)c4cc(O)cc(O)c4-c4cc3ccc4O)[C@H](O)c3ccc(c(Cl)c3)Oc3cc2cc(c3O[C@@H]2O[C@H](CO)[C@@H](O)[C@H](O)[C@H]2O[C@H]2C[C@](C)(N)[C@H](O)[C@H](C)O2)Oc2ccc(cc2Cl)[C@H]1O` [vancomycin, reference compound]: the “permeability upon FhuA ΔC/Δ4L expression” value in data set [4] is given as “clearly increased”.
